ChEMBL document CHEMBL3112425, “Design, synthesis, and structure-activity relationship studies of a potent PACE4 inhibitor” (J Med Chem, 2014)

Key:
DU-145 [1] = assay: Cellular uptake in human DU145 cells after 1 hr by propidium iodide staining-based FACS analysis; format: ADME, cell-based; conditions: du-145, 1 h
Summary of the method: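 FITC-βAla-labelled peptides at 10 μM were given to DU145 cells for 1 h in serum-free RPMI. Cells were collected, then washed twice with 0.05% trypsin (5 min, 37 °C) to strip membrane-bound peptide. Propidium iodide (10 μg/mL, 2 min) excluded damaged cells. FACS read 10 000 events/sample as geometric mean fluorescence, against untreated-cell autofluorescence.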

[2] = Acute toxicity in human DU145 cells assessed as cell death/lysis at 100 uM after 4 hrs by LDH assay; format: cell-based, DU-145; conditions: read-out: INH
Summary of the method: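 DU145 cells (RPMI 1640, 5% FBS, 37 °C, 5% CO2) plated; 24 h later peptides added at 100 μM. After 4 h, release of lactate dehydrogenase into the medium was quantified enzymatically with a commercial LDH cytotoxicity kit as the measure of acute membrane damage/lysis.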

PC-3 [3] = assay: Cytotoxicity against human PC3 cells up to 350 uM after 72 hrs by MTT assay; format: functional
Summary of the method: (§1)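 Prostate cancer cells were kept in RPMI 1640 at 37 °C, 5% CO2, with 5% FBS for DU145 and 10% FBS for LNCaP and PC3. After 24 h, medium was changed and peptides added at various concentrations, up to 350 μM. Viability was read by MTT after 72 h treatment. IC50 from dose–response curves, triplicate, mean ± SEM.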

[4] = Half life in CD-1 mouse plasma at 0.5 ug/uL by RP-HPLC analysis; format: ADME, cell-free
Summary of the method: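 Peptides at 0.5 μg/μL were incubated at 37 °C in heparinized plasma pooled from mixed-sex CD1 mice. At each time point the reaction was stopped with 1 M guanidinium-HCl, then acetonitrile, and proteins were spun out. Supernatant peptide AUC (RP-HPLC) was compared with non-incubated samples. Half-life came from a one-phase decay fit. Run ≥3 times, duplicate per time point.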

[5] = molecular target: T1, Proprotein convertase subtilisin/kexin type 6 (Homo sapiens, UniProt P29122); assay: Inhibition of human recombinant PACE4 expressed in drosophila schneider 2 cells using pyroGlu-Arg-Thr-Lys-Arg-AMC as substrate after 1 hr
T1 sequence (P29122 whole entry): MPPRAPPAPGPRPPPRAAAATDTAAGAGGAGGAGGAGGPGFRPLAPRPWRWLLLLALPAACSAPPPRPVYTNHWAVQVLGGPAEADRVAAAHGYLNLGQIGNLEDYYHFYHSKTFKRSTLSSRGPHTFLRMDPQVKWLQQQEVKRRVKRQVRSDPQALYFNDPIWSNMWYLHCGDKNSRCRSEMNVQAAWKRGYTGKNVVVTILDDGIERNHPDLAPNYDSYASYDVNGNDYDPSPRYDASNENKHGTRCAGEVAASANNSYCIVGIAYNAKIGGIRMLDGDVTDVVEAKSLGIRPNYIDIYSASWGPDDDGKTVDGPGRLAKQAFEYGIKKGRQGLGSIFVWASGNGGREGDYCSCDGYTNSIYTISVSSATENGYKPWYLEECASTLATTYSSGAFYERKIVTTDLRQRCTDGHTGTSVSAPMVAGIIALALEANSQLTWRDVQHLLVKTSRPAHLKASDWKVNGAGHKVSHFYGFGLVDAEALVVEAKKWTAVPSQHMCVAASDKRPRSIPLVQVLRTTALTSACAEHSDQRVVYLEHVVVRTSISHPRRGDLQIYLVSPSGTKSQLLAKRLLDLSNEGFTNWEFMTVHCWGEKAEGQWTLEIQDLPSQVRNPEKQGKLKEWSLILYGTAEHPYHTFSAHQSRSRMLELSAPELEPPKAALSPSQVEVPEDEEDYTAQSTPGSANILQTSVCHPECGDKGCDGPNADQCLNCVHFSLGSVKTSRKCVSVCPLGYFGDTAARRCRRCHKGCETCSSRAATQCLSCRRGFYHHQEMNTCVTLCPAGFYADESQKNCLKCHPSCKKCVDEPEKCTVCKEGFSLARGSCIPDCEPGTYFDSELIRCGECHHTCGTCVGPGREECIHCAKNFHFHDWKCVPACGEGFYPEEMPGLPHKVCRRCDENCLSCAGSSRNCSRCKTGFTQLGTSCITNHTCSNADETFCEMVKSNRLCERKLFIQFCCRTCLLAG
Summary of the method: (§2)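 Human enzymes were expressed in Drosophila S2 cells and purified. Fluorogenic pyroGlu-RTKR-AMC was used at fixed concentration with varied inhibitor, 37 °C over 1 h. Buffers: furin, 100 mM Hepes pH 7.5, 1 mM CaCl2, 1 mM β-mercaptoethanol, 1.8 mg/mL BSA; PACE4 and PC7, 20 mM Bis-Tris pH 6.5, 1 mM CaCl2, 1.8 mg/mL BSA; PC2, same buffer at pH 5.7. Ki from IC50 (Cheng–Prusoff), or apparent Ki (Morrison) for tight binders. Triplicate, mean ± SD.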

Plasma = assay: Drug degradation in CD-1 mouse plasma at 0.5 ug/uL after 30 mins by MALDI-TOF MS analysis; format: ADME, cell-free; conditions: 0.5 h
Summary of the method: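 For fragment mapping, 100 μg peptide was incubated in murine plasma at 37 °C. At each time point, plasma samples were quenched with 3% TFA. Proteins were precipitated with 2 volumes acetonitrile and centrifuged at 17 000g. Supernatants were analyzed by MALDI-TOF MS for C-terminally truncated fragments.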

PC-3 [6] = assay: Cytotoxicity against human PC3 cells after 72 hrs by MTT assay; format: functional, cell-based; conditions: PC-3, 72 h; summary of the method: as §1
LNCaP = assay: Cytotoxicity against human LNCAP cells after 72 hrs by MTT assay; format: functional, cell-based; summary of the method: as §1
DU-145 [7] = assay: Cytotoxicity against human DU145 cells after 72 hrs by MTT assay; format: functional, cell-based; conditions: DU-145, 72 h; summary of the method: as §1
Furin = Furin (Homo sapiens, UniProt P09958); assay: Inhibition of human recombinant furin expressed in drosophila schneider 2 cells using pyroGlu-Arg-Thr-Lys-Arg-AMC as substrate after 1 hr; summary of the method: as §2
Chain of Furin (P09958 whole entry): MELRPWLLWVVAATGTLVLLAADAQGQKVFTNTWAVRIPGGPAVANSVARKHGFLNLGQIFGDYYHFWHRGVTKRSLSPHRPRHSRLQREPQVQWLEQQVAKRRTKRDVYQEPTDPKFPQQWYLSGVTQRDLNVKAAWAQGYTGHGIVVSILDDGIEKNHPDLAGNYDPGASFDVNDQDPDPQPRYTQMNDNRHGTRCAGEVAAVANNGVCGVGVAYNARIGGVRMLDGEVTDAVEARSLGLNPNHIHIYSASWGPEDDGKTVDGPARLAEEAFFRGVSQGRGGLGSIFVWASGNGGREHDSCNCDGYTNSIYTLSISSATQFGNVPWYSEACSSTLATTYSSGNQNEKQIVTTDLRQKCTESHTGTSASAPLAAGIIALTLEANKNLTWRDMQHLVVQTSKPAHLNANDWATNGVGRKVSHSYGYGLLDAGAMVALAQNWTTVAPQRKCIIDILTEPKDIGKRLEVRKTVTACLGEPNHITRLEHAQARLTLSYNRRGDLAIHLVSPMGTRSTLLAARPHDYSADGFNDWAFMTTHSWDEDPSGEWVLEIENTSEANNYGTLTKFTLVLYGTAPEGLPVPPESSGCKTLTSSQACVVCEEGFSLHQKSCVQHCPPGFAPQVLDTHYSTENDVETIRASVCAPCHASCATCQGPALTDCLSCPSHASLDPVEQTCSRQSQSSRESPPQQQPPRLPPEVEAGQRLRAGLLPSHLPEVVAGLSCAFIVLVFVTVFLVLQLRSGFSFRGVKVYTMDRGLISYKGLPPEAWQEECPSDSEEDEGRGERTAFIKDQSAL

Compound | Drug uptake (DU-145 [1]) | cytotoxicity at 4 h, 100 µM [2] [%] | inhibition (INH) (PC-3 [3]) [%] | half-life at 0.5 ug/uL [4] [h] | Ki [5] [µM] | Stability (Plasma) | IC50 (PC-3 [6]) [µM] | IC50 (LNCaP) [µM] | IC50 (DU-145 [7]) [µM] | Ki (Furin) [µM]
CC(=O)N[C@@H](CC(C)C)C(=O)N[C@@H](CC(C)C)C(=O)N[C@@H](CC(C)C)C(=O)N[C@@H](CC(C)C)C(=O)N[C@@H](CCCNC(=N)N)C(=O)N[C@H](C(=O)N[C@@H](CCCCN)C(=O)N[C@@H](CCCNC(=N)N)C(N)=O)C(C)C | Active | < 5 | <50 | 5.1 | 0.02 | Unstable |  |  |  | 
CC(=O)N[C@H](CC(C)C)C(=O)N[C@@H](CC(C)C)C(=O)N[C@@H](CC(C)C)C(=O)N[C@@H](CC(C)C)C(=O)N[C@@H](CCCN=C(N)N)C(=O)N[C@H](C(=O)N[C@@H](CCCCN)C(=O)N[C@@H](CCCN=C(N)N)C(N)=O)C(C)C | Active | < 5 |  | 8.6 | 0.024 | Unstable | 190 | 150 | 70 | 0.76
CCCC[C@H](NC(C)=O)C(=O)N[C@@H](CC(C)C)C(=O)N[C@@H](CC(C)C)C(=O)N[C@@H](CC(C)C)C(=O)N[C@@H](CCCNC(=N)N)C(=O)N[C@H](C(=O)N[C@@H](CCCCN)C(=O)N[C@@H](CCCNC(=N)N)C(N)=O)C(C)C |  | < 5 | <50 |  | 0.021 |  |  | 180 | 150 | 0.65
CCCC[C@@H](NC(C)=O)C(=O)N[C@@H](CC(C)C)C(=O)N[C@@H](CC(C)C)C(=O)N[C@@H](CC(C)C)C(=O)N[C@@H](CCCNC(=N)N)C(=O)N[C@H](C(=O)N[C@@H](CCCCN)C(=O)N[C@@H](CCCNC(=N)N)C(N)=O)C(C)C |  | < 5 |  | 7.1 | 0.025 |  | 150 | 90 | 80 | 0.8
CCCC[C@H](NC(C)=O)C(=O)N[C@@H](CC(C)C)C(=O)N[C@@H](CC(C)C)C(=O)N[C@@H](CCCC)C(=O)N[C@@H](CCCNC(=N)N)C(=O)N[C@H](C(=O)N[C@@H](CCCCN)C(=O)N[C@@H](CCCNC(=N)N)C(N)=O)C(C)C |  | < 5 | <50 |  | 0.014 | Unstable |  | 90 | 40 | 0.68
